GRK2 aptamer HTS = human GRK2 inhibition via aptamer displacement; P25098; bead flow cytometry, FAM-aptamer displacement from GRK2; inhibition of aptamer binding, % at 10 µM; 330,000 compounds, 0.59% hits;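 active = inhibition of aptamer binding above 40%, roughly 3 SD of noise, on plates passing a quality check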;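 also: median bead fluorescence of bound FAM aptamer so fluorescent compounds give negative values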
EBV gp42 block = blocks Epstein-Barr virus glycoprotein 42 binding; 220,000 compounds, 0.42% hits; Q1HVG2; inhibition, % (tested at 21.74 µM); AID 1085; Fluorescence polarization binding assay, mP read-out; in the data active = inhibition above about 50%
Target sequence (Q1HVG2 whole entry, looked up): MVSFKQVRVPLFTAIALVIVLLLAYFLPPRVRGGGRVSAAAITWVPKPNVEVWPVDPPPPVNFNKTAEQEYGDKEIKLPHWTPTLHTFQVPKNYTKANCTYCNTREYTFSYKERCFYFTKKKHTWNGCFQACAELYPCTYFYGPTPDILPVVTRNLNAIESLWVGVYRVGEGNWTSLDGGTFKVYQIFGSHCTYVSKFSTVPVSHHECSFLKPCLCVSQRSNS
LANA DNA inh = KSHV C-LANA DNA binding inhibition; MBP-C-LANA/FAM-LBS DNA binding, fluorescence polarization; inhibition, % at 9 µM; 340,000 compounds, 0.078% hits;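 active = highest replicate inhibition at or above 60% at 9 µM, even if other replicates fall short; inactive = all replicates below 60% inhibition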
MEX-5 binding = C. elegans MEX-5 TCR-2 RNA binding activity. AID 1832. activity score (negative = inhibition of binding), % at 10 µM. 300,000 compounds, 0.38% hits. MEX-5/FITC-TCR2 RNA binding, fluorescence polarization; hits give low values. Q9XUB2;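 active = inhibition past about -25% in most replicates, and total fluorescence under double the plate's negative control median, limit read from the data; inconclusive = replicates evenly split on the limit, or fluorescence at least double controls; inactive = too little inhibition in most replicates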
Target sequence (Q9XUB2 whole entry, looked up): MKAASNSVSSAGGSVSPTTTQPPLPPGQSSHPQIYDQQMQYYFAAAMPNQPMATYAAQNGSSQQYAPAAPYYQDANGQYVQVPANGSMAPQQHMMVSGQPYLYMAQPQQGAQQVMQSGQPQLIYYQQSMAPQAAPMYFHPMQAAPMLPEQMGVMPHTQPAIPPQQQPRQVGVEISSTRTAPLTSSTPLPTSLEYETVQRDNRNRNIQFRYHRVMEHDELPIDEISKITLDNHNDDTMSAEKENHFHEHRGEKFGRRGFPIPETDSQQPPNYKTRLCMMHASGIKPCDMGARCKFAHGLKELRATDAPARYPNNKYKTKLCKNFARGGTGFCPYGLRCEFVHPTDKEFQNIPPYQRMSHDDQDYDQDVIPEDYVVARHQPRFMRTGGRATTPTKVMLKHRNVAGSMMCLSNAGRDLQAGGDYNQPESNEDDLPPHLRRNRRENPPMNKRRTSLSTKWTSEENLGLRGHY
Keap1-Nrf2 PPI = Keap1-Nrf2 (human) interaction inhibition | Q14145 | Keap1 Kelch-Nrf2 peptide fluorescence polarization, 1536-well | inhibition, % at 9.4 µM | 340,000 compounds, 0.15% hits; in the data active = inhibition above about 12%; inconclusive = no clear call, values can overlap the other calls; inactive = below about 7.3%;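 also: human Keap1 Kelch domain with fluorescein labeled Nrf2 9mer peptide probe; higher means more block of Keap1 binding to Nrf2 peptide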
T cell HTS = modulates CD8 T cell binding to vesicles; 2C CD8+ T cell-vesicle binding, flow cytometry; hits give low values; response (vesicle binding), % at 7 µM; 330,000 compounds, 0.068% hits; AID 2052;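 active = response, share of CD8 T cells binding vesicles, and their 90th percentile fluorescence all below set limits, cut at about 80% in these data, passing the limit was not always enough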;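 also: values below 100% mean blocked vesicle binding to the CD8+ T cells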
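Material: 2C TCR transgenic mouse naive CD8+ T cells, MACS-purified. Also added: QL9-charged Drosophila Ld/ICAM-1/B7-1 vesicles. Timing: binding 1.5 h at 37 °C. Measured by: high-throughput flow cytometry with anti-B7-1 and anti-CD8 staining. Read-out: percent CD8+ FL2 mean versus row control. Controls: Unloaded micro-vesicles (low), QL9 vesicles with 0.7% DMSO (high).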
Each line names hits and unclear results; the compound was inactive in the other large screens. An excerpt weighted towards active compounds, which were near 1.3% of everything screened.

COc1cccc(OCc2cc(C(=O)N3CCN(c4ccccc4OC)CC3)no2)c1	none (no result: EBV gp42 block)
Cc1cc(C)c(S(=O)(=O)Nc2cc(SCC(=O)O)c(O)c3ccccc23)cc1C	MEX-5 binding -56 (no result: LANA DNA inh, Keap1-Nrf2 PPI)
CC(=O)Nc1ccc(S(=O)(=O)NCCC(=O)OCc2csc(CC(=O)Nc3ccccc3C)n2)cc1	none (no result: EBV gp42 block)
CCOc1ccc(-n2nc(C(=O)NCCOC)c3ccccc3c2=O)cc1	none (no result: MEX-5 binding)
COc1ccc(NC(=O)Nc2c(O)ccc3ccccc23)cc1	T cell HTS 39.3 (no result: EBV gp42 block)
CCOC(=O)N1CCN(/C=C(\C#N)c2nc3ccccc3s2)CC1	MEX-5 binding -50.2
O=C(COc1ccccc1)N[C@@H]1c2ccccc2CC[C@@H]1O	none (no result: EBV gp42 block, MEX-5 binding, T cell HTS)
C=CCNC(=S)NC1CC(C)(C)NC(C)(C)C1	none
CC1CCc2nc3ccccc3c(C(=O)OCC(=O)N(C)C3CCS(=O)(=O)C3)c2C1 (stereo unspecified)	none (no result: MEX-5 binding)
CCN(C(=O)CSc1nnc(C)c(=O)[nH]1)c1cccc2ccccc12	none (no result: EBV gp42 block, MEX-5 binding)
CCn1c(CNC(=O)c2ccco2)nnc1SCC(=O)Nc1cc(C)c(C)cc1Br	none
COc1ccc(S(=O)(=O)Nc2cc(SCC(=O)O)c(O)c3ccccc23)cc1	MEX-5 binding -53 (no result: EBV gp42 block)
COc1cc(/C=C/CN2CCN(Cc3ccc(C)o3)C(CCO)C2)ccc1O (stereo unspecified)	none
COC(=O)c1cc(C(=O)c2ccc(Cl)cc2)n2c(=O)/c(=C\N(C)C)sc12	EBV gp42 block 61.6 (no result: MEX-5 binding)
O=C(NCCc1nc2ccc(Cl)cc2[nH]1)C1CCC(=O)N(Cc2cccc(F)c2)C1 (stereo unspecified)	T cell HTS 67.4 (no result: EBV gp42 block)
Cc1cc(C(F)(F)F)n(-c2nc(C(=O)Nc3cccnc3)cs2)n1	none
Cc1cc(NC(=O)Cc2cccs2)no1	EBV gp42 block 71.2 (no result: MEX-5 binding)
Cc1ccc(C)c(/C=C2\N=C(c3ccccc3F)OC2=O)c1	none (no result: EBV gp42 block)
N#CC(C#N)=C1C=C2C=C(N3CCCCC3)CCC2CC1 (stereo unspecified)	none (no result: LANA DNA inh, MEX-5 binding, Keap1-Nrf2 PPI)
CC1CN(CCC(=O)Nc2ccc3c(c2)CCC3)CC(C)O1 (stereo unspecified)	none
CCCCNC(=O)c1cnc2n(c1=O)CCS2	T cell HTS 26
O=[N+]([O-])c1ccc(Sc2cccc[n+]2[O-])c2nonc12	Keap1-Nrf2 PPI 20 (no result: GRK2 aptamer HTS, T cell HTS)
COc1ccc(OC)c(/C=N/NC(=O)c2ccc(=O)[nH]n2)c1	none
O=C(CN1C(=O)NC2(CCCC2)C1=O)Nc1cccc(C(F)(F)F)c1	none (no result: EBV gp42 block)
COCCNC(=O)C(c1ccc(F)cc1)N(Cc1ccccc1)C(=O)CCC(=O)Nc1nccs1 (stereo unspecified)	none (no result: EBV gp42 block)
Cc1ccc(NCC(=O)N/N=C/c2ccc(C(=O)O)cc2)cc1	MEX-5 binding -60.8
O=C(c1ccc(Cl)cc1)c1oc2ccccc2c1CS(=O)c1ccccc1 (stereo unspecified)	none
Cc1ccc(NC(=O)C2(c3ccccc3)CCOCC2)cc1	none
O=C(N=Nc1c(O)[nH]c2ccc([N+](=O)[O-])cc12)c1cc(-c2ccccc2Cl)nc2ccccc12	EBV gp42 block 73
CN(C(=O)c1ccc(NC(=O)Cc2ccc(NC(=O)C3CCCN(C(=O)CCc4ccccc4)C3)cc2)cc1)C1CCCC1 (stereo unspecified)	none (no result: GRK2 aptamer HTS, EBV gp42 block, MEX-5 binding, T cell HTS)
NC(=O)c1sc2nc(-c3cccs3)ccc2c1N	none (no result: EBV gp42 block)
COc1ccccc1NC(=O)CN1CCN(CC(=O)Nc2ccc(OC)c(OC)c2)CC1	none (no result: EBV gp42 block)
O=C(N[C@H]1C/C=C\C[C@@H](CC(=O)N(CCO)Cc2ccccc2)C(=O)N2CCC[C@@H]2COC1=O)OCC1c2ccccc2-c2ccccc21	T cell HTS 0.0 (no result: EBV gp42 block, MEX-5 binding)
CCOC(=O)c1cc2c(=O)[nH]ccc2nc1C(F)(F)F	none
CCOc1ccc(OCc2cccc(C(=O)O)c2)cc1	none
O=C(NCC1CCCO1)c1nn2c(C(F)(F)F)cc(-c3cc(Br)cs3)nc2c1Br (stereo unspecified)	MEX-5 binding -52.9 (no result: EBV gp42 block)
O=c1oc2c3c4c(cc2s1)CCCN4CCC3	MEX-5 binding -32.4
CCc1ccccc1NC(=O)c1ccc(S(=O)(=O)NCC2CCCO2)cc1 (stereo unspecified)	none (no result: EBV gp42 block)
CCN(CC)C(=O)c1sc2nc(-c3cccs3)cc(-c3ccc(Cl)cc3)c2c1N	EBV gp42 block 86
O=C(NNC(=O)C1CC1)c1cc(Cl)nc2ccccc12	GRK2 aptamer HTS 75.0 (no result: EBV gp42 block)
COc1ccc2nc(N3CCCC3)c(C#N)cc2c1	EBV gp42 block 127
CC1(NC(=O)CC[N+](C)(C)CCO)CS(=O)(=O)CC1S(=O)(=O)[O-] (stereo unspecified)	GRK2 aptamer HTS 47.0 (no result: LANA DNA inh, Keap1-Nrf2 PPI)
N#CC1=C(N)Oc2cc(O)c(Cl)cc2C1c1ccccc1F (stereo unspecified)	MEX-5 binding -46 (no result: EBV gp42 block)
O=c1[nH]c(S)c(/C=C2\C=Nc3ccccc32)s1	EBV gp42 block 62.7 (no result: LANA DNA inh, Keap1-Nrf2 PPI)
CC(C)c1ccc(C2C(C#N)=C(N)N3C(=C2C#N)Sc2ccccc23)cc1 (stereo unspecified)	MEX-5 binding -120 (no result: LANA DNA inh, Keap1-Nrf2 PPI)
C/C(=N\Nc1ccccc1Cl)c1ccc(-n2ccnc2)cc1	none (no result: LANA DNA inh, Keap1-Nrf2 PPI)
Cc1cc(C(=O)Nc2cccc3c2O[C@H](CN(C)CC2CC2)[C@@H](C)CN([C@H](C)CO)C3=O)n(C)n1	none (no result: EBV gp42 block, MEX-5 binding)
CC(=O)N1CCC(=NNC(=O)c2cccs2)CC1	T cell HTS 0.0
O=C(Nc1ccccc1C(=O)Nc1ccncc1)c1cccc([N+](=O)[O-])c1	none (no result: EBV gp42 block)
CS(=O)(=O)c1ccc(Cl)c(NC(=O)COc2ccc3c(c2)CCC3)c1	none (no result: EBV gp42 block)
COc1ccc(S(=O)(=O)N2CCOCC2)cc1C(=O)N1CCCCC1	none (no result: EBV gp42 block)
CSC1=NCCN1S(=O)(=O)c1ccc(NC(C)=O)cc1	none
O=C(NN1C(=O)c2ccccc2NC1c1ccccn1)c1ccc([N+](=O)[O-])cc1 (stereo unspecified)	MEX-5 binding -43.5
CN(NS(=O)(=O)c1ccc(Br)cc1)c1nc(C(F)(F)F)nc2ccccc12	none
O=c1[nH]c(/C=C\c2ccc(O)c(O)c2)nc(O)c1[N+](=O)[O-]	MEX-5 binding -30 (no result: EBV gp42 block)
COC(=O)c1c(NC(NC(C)=O)C(Cl)(Cl)Cl)sc2c1CCCC2 (stereo unspecified)	none
CCNCC(=O)N1c2ccccc2CCc2ccc(NC(C)=O)cc21	none
NS(=O)(=O)c1ccc(CCNC(=O)CNC(=O)c2ccccc2Br)cc1	Keap1-Nrf2 PPI inconclusive (no result: EBV gp42 block)
COC(=O)c1cc2n3ccccc3c(C)c(-c3ccccc3)c-2c1C(=O)OC	EBV gp42 block 103.5, MEX-5 binding inconclusive
CC1(OC(=O)c2ccco2)C(=O)C=C2C=C(C3CC3)OC=C2C1=O (stereo unspecified)	MEX-5 binding -34 (no result: EBV gp42 block)
Cc1ccc(N2C(=O)C(Cl)=C(N3CCCCCC3)C2=O)c(C)c1	T cell HTS 0.0 (no result: EBV gp42 block)
O=c1cc2oc3cc(O)c(O)cc3c(-c3ccccc3O)c-2cc1O	EBV gp42 block 149.9, LANA DNA inh 145.6, Keap1-Nrf2 PPI 49.1 (no result: GRK2 aptamer HTS, MEX-5 binding, T cell HTS)
